The target of this assay is T1, Polyunsaturated fatty acid 5-lipoxygenase (Rattus norvegicus, UniProt P12527).
T1 sequence (P12527 whole entry): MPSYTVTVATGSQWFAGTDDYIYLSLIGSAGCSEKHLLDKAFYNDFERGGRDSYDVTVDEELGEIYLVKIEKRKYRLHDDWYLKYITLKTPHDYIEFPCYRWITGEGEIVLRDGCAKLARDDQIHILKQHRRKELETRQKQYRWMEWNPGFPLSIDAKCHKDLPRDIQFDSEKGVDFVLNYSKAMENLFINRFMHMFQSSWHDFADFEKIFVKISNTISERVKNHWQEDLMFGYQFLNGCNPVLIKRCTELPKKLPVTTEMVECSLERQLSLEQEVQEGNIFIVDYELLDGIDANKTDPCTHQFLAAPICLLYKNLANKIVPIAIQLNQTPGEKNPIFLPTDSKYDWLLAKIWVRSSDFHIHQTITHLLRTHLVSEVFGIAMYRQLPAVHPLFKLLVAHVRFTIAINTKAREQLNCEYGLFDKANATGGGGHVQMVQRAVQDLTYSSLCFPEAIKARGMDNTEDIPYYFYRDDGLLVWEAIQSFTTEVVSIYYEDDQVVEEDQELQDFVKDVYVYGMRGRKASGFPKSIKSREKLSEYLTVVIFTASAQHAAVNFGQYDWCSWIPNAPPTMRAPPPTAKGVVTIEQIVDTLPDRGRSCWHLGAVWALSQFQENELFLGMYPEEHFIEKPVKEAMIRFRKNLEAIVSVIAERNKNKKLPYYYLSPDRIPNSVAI
In words: In vitro inhibitory activity against 5-lipoxygenase in rat basophilic leukemia cells(RBL-1). The gist of the method: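 Enzyme source: sonicated lysate of trypsin-harvested adherent RBL-1 cells (3.0 × 10^7 cells/mL in 10 mM BES, 10 mM PIPES, 1 mM EDTA, pH 6.8), 20000g 20-min supernatant. Compounds in DMSO preincubated with enzyme 20 min at 37 °C in buffer with 0.7 mM CaCl2, 100 mM NaCl. Radiolabelled 5-HETE counted after chromatography, corrected via [3H]5-HETE recovery.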

As usually defined, the IC50 is the concentration needed to halve the response being measured. Read a high IC50 as weaker potency in that assay. As to `CC(C)Cc1ccc(C(Cc2ccccc2)C(=O)N(C)O)cc1` (stereo unspecified), the IC50 stood at 1500 nM.

The record behind these values is BindingDB's records for doi:10.1021/jm00165a017 (Abbott Laboratories, 1990).
